For five compounds, CR and IC50 results are on record in PMC10957407 (Food Chemistry: X, 2024).

Holding throughout (format): binding, Balb/c mice
For one experiment, the system named is 1-F12. Put plainly: icELISA with mAb 1-F12. The settings on record: for CR: mAb 1-F12, CR%=IC50 6-GG/IC50 test compound x100%; for IC50: mAb 1-F12, specific evaluation (Table 1, Fig. 3B). Put shortly:
(§1)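 Ascites-derived mAbs (caprylic acid–ammonium sulfate purified) from female Balb/c mice immunized with hapten–BSA. Plates coated with hapten–OVA in carbonate buffer (0.5 mol L−1, pH 9.6), blocked with 5% skim milk, washed with PBST, and detected with goat anti-mouse IgG-HRP; reaction stopped with 2 mol L−1 H2SO4. Analyte stocks (1 mg/mL, 70% methanol) were diluted in 10% methanol-PBS. IC50 values were fitted, and cross-reactivity was calculated for capsaicinoids, gingerol derivatives and eight other compounds.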

Another experiment concerns 1-G12. The experiment can be described thus: icELISA with mAb 1-G12. The settings on record: for CR: mAb 1-G12, CR%=IC50 6-GG/IC50 test compound x100%; for IC50: mAb 1-G12, specific evaluation (Table 1, Fig. 3D). Put shortly: as §1
Another experiment deals with 1-D6. Put plainly: icELISA with mAb 1-D6. As to conditions: for IC50: mAb 1-D6, specific evaluation (Table 1, Fig. 3C); for CR: mAb 1-D6, CR%=IC50 6-GG/IC50 test compound x100%. The method, boiled down:
as §1

Converted amounts (≈) assume the structure as drawn. A value given as a limit tells only on which side of the number the result lay.

In the case of `COc1cc(/C=C/C(=O)O)ccc1O` [Ferulic acid], the figures for the CR with 1-F12, in the experiment with 1-G12 and in the experiment with 1-D6 were <12.66%, <14.01% and 3.07%, respectively. For the same compound, the IC50 in the experiment with 1-D6 is 1.92736 mg/L (≈ 9.93 µM).

Turning to `COc1ccc(/C=C/C(=O)O)cc1O` [IsoFerulic acid], the IC50 in the experiment with 1-F12 is >4 mg/L; in the experiment on 1-G12, >4 mg/L; in the experiment on 1-D6 it was 2.12807 mg/L (≈ 11 µM). The CR with 1-F12 was <12.66%; in the experiment with 1-G12, <14.01%; in the experiment on 1-D6 it was 2.78%.

For `COc1cc(/C=C/C(=O)O)ccc1O` [Trans-Ferulic acid], the IC50 in the experiment on 1-F12, with 1-G12 and with 1-D6 was >4 mg/L each time. The CR in the experiment with 1-F12 is <12.66%; with 1-G12, <14.01%; in the experiment on 1-D6 it was <1.48%.

`COc1cc(C(=O)O)ccc1O` [Vanillic acid]: the IC50 in the experiment with 1-F12 was >4 mg/L; in the experiment on 1-G12, >4 mg/L; with 1-D6, 1.7172 mg/L (≈ 10.2 µM). Further, the results for the CR with 1-F12, in the experiment with 1-G12 and in the experiment on 1-D6 were <12.66%, <14.01% and 3.45%, respectively.

As to `COc1cc(C=O)ccc1O` [Vanillin], the IC50 with 1-F12 is >4 mg/L; in the experiment with 1-G12, >4 mg/L; in the experiment on 1-D6, 1.98161 mg/L (≈ 13 µM). Further, the CR in the experiment on 1-F12 was <12.66%; in the experiment on 1-G12, <14.01%; with 1-D6, 2.99%.

A word on the IC50: it is the midpoint of a concentration-inhibition curve. A lower IC50 goes with higher potency.
